The sample as a whole holds a higher share of hits than the screen did.
T cruzi repl: T. cruzi replication inhibition. T. cruzi beta-gal in NIH3T3, luminescence, 90 h. AID 1885. inhibition, % (concentration not given with the values). actives 1.4% (n = 300,000);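 active means mean inhibition across valid replicates above about 55%, limit read from the data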;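 further: signal also drops with host cell toxicity which is not excluded here; 0% = plate median of DMSO wells and 100% = zero luminescence signal; higher percent means less beta-gal luminescence so fewer parasites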
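Test system: β-gal T. cruzi (Tulahuen C4) inside NIH/3T3 cells / Quantity: 5,000 cells/well / Measured by: luminescence from GalScreen with 0.05% NP40, read after 60 min / Medium: DMEM plus 2% FBS / Measure: parasite load inhibition, % / Reagent: Tulahuen C4 trypomastigotes, 5000/well / Schedule: co-culture of at least 90 h after 3 h attachment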
L major viab: inhibitors of Leishmania major promastigote growth; Leishmania major promastigotes, resazurin fluorescence viability; inhibition, % at 10 µM; actives 9% (n = 200,000); AID 1063; in the data active means inhibition above about 50%;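 further: promastigotes grown with compound for 44 hours at 28 °C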
CHOP inh: blocks CHOP induction under ER stress. CHO-K1 CHOP-promoter luciferase, tunicamycin-induced, 15-18 h. inhibition, % at 10 µM. actives 3.8% (n = 220,000). AID 2732;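 active means compounds that reduced the stress-induced luciferase reporter signal by more than about 70% of percent inhibition, limit read from the data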;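 further: 0% = tunicamycin plus vehicle and 100% = wells without tunicamycin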
Dynein cargo inh: blocks dynein driven cargo transport along microtubules | 3617.4 mouse cells, GR-EGFP nuclear translocation imaging; test concentration mostly 20 µM; stimulated with dexamethasone, 1 µM; active compounds read low | z-score, hits read low | actives 0.47% (n = 220,000) | AID 1381;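 active means plate z-score of nuclear minus cytoplasmic receptor signal below a set negative limit, without overly bright fluorescence or cell loss, cut at about -3.5 in these data, passing the limit was not always enough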;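 further: z-score of nuclear minus cytoplasmic ring GR-EGFP intensity difference per well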
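Medium: Induction medium lacking tetracycline, stripped serum | Probe or stimulus: 1.0 µM final dexamethasone stimulus | Schedule: 48 h induction, then 1 h compound, then 30 min agonist, 37 °C | Signal: Automated 10x imaging of fixed Hoechst-stained cells | Evaluation: Per-cell GR-EGFP intensity, nucleus versus surrounding cytoplasmic ring, well-averaged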
UPR CHOP act: apoptotic UPR (CHOP) activation | CHO-CHOP luciferase reporter, luminescence; percent of tunicamycin response over DMSO baseline | activation, % at 10 µM | actives 0.34% (n = 330,000);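 active means at 10 µM dose, activation of 40% or more, normalized to positive control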;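 further: 100% = tunicamycin at 10 µg/mL and 0% = DMSO alone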
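Assay system: CHO cells with stable CHOP pathway luciferase reporter; Buffer or medium: F12 plus 10% serum; Times: 16-18 h cell attachment, then 6 h compound exposure, 37 °C; Signal: luciferase luminescence; Read-out basis: percent activation relative to tunicamycin control; Control set: tunicamycin high control, DMSO low control.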
XBP1 UPR activ: activators of adaptive arm of unfolded protein response (XBP1) | activation, % at 20 µM | CHO-XBP1 luciferase reporter, IRE1-XBP1 UPR activation, luminescence; percent of tunicamycin response, DMSO as zero | actives 0.33% (n = 330,000) | AID 463104;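 active means versus positive control, 20 µM dose yields 30% or more activation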;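 further: 100% = tunicamycin at 10 µg/mL and 0% = DMSO only wells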
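Assay system: CHO-XBP1 luciferase reporter cells; Schedule: 6 h treatment, 37 °C; Detection: glow luminescence from Steady-Glo reagent; Benchmarks: high control tunicamycin 10 µg/mL final, low control DMSO vehicle only.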
Starred values were filed as active, the others as inactive; . = not tested or not shown.

SMILES	T cruzi repl	L major viab	CHOP inh	Dynein cargo inh	UPR CHOP act	XBP1 UPR activ
CCOc1cc(/C=N/NC(=O)CN2CCCCC2)ccc1OCc1cccc(Cl)c1	1	97*	32	0.57	1	-2
COc1ccc(NC(=O)CSc2nnc(-c3cc(C)[nH]n3)n2N)cc1	13	.	.	.	1	0
CCOc1ccc(C(=O)NC(=S)Nc2ccc(N3CCC(C)CC3)cc2)cc1[N+](=O)[O-]	30	87*	-12	.	.	.
CC1(C(=O)NC(=S)NNC(=O)c2ccncc2)CCCCC1	-2	2	13	-0.3	0	0
CC(C)c1ccccc1NC(=O)COC(=O)CCN1C(=O)/C(=C\C=C\c2ccccc2)SC1=S	15	-6	75*	-1.3	-6	-5
Cc1ccc(C(=O)N/C(=C\c2ccc(-c3ccc(Br)cc3)o2)C(=O)NCCCN(C)C)cc1	77*	100*	33	-5.7	8	29
Cc1ccc(-n2cccc2/C=C2/C(=N)N3C(=NC2=O)SN=C3S(C)(=O)=O)cc1Cl	.	-3	1	-1.2	.	.
O=C(NNC(=O)C12CC3CC(CC(C3)C1)C2)c1cnccn1	-26	89*	18	2.8	1	3
CCCCOC(=O)c1ccc(NC(=O)CSC2=Nc3ccccc3C3CC=NN23)cc1 (stereo unspecified)	33	99*	-35	0.5	5	10
CCOc1cc(CNCCO)cc(Br)c1OCc1ccccc1Cl	32	100*	85*	1.4	-1	6
O=C(Nc1cccc(Cl)c1)Nc1cccc(Cl)c1	34	-3	16	1.1	16	5
Cc1cc(=O)c(C(=O)c2ccccc2)c(C)o1	-10	.	.	.	1	2
CCC(=O)NC(=S)Nc1ccc(NC(=O)c2ccccc2[N+](=O)[O-])cc1	6	-1	-5	0.44	1	0
Fc1ccccc1N1CC(c2ccccc2)C(c2cccs2)=N1 (stereo unspecified)	-3	-1	71*	-0.46	1	-2
O=[N+]([O-])c1ccccc1S(=O)(=O)N1CCN(S(=O)(=O)c2ccc3c(c2)OCCO3)CC1	.	.	.	.	0	-2
C#CCOc1ccc(/C=C2\SC(=S)N(Cc3cccnc3)C2=O)cc1	29	1	-8	0.59	0	0
COc1ccc(Nc2nnc(C)c(=O)[nH]2)c(OC)c1	-13	.	47	1.9	-1	-4
CN1CCN(NC(=O)Nc2cccc(F)c2)CC1	35	.	.	.	3	-2
CC/C(=N/OC(=O)c1cccc(C)c1)C(=O)c1cccs1	-12	-10	75*	-0.63	1	-5
Cc1ccc(OCCOC(=O)c2cccc(S(=O)(=O)N3CC(C)OC(C)C3)c2)cc1 (stereo unspecified)	.	.	.	.	-1	-5
Cc1cc(/C=N/Nc2ncnc(N)c2[N+](=O)[O-])c(C)n1-c1ccccc1	5	.	83*	0.22	-11	-7
CC1CCCC(C)N1C(=O)COC(=O)c1ccc2ccccc2n1 (stereo unspecified)	.	.	.	.	2	9
O=C(Cc1ccc2c(c1)OCCO2)Nc1cc(C(F)(F)F)ccc1N1CCOCC1	.	.	.	.	2	-2
Cc1ccc(CNC(=O)[C@H](C)NC(=O)C2CCN(C(=O)[C@@H]3CCCN3C(=O)OC(C)(C)C)CC2)cc1	-3	.	.	.	1	0
COc1ccc(C(=O)NNC(=O)CN2CCC(n3nnc4cc(F)ccc43)CC2)cc1	-14	50*	43	-0.23	0	-6
CN(C)CCCN=Cc1c(O)n(Cc2ccc3c(c2)OCO3)c(=O)c2ccccc12	75*	98*	4	-0.99	2	-1
O=C(CCN1CCN(c2ccccc2)CC1)N/N=C/c1ccc(O)c(O)c1O	-6	-7	52	-0.14	.	.
O=C(c1ccccc1)c1cccc(NC(=O)c2ccc(Br)o2)c1	38	97*	31	-0.08	7	1
